{"source": "ChEMBL document CHEMBL1221393", "about": "“Effects of structure on inhibitory activity in a series of mechanism-based inhibitors of human neutrophil elastase” (Bioorg Med Chem, 2010)", "key": {"[1]": {"biological_target": "T1, Neutrophil elastase (Homo sapiens) (UniProt P08246)", "T1 sequence (whole entry)": "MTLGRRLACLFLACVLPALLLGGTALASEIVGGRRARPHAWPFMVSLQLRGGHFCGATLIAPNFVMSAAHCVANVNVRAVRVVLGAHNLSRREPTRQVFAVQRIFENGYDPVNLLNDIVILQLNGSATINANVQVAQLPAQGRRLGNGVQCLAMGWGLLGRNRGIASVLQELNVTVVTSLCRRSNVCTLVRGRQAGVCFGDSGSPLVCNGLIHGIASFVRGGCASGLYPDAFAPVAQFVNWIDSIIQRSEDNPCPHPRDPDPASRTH", "assay": "Ratio of Kinact to Ki for human neutrophil elastase", "summary_of_the_method": "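Progress-curve method: 10 nM HNE, MeOSuc-AAPV p-nitroanilide (105 μM) and inhibitor at several inhibitor-to-enzyme ratios in 0.1 M HEPES/0.5 M NaCl, pH 7.25, 2.5% DMSO. p-Nitroaniline release was monitored continuously at 410 nm. kobs came from nonlinear fitting of absorbance versus time; kinact/KI = kobs/[I], corrected for substrate concentration. Determined in duplicate.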"}, "[2]": {"biological_target": "T2, Myeloblastin (Homo sapiens) (UniProt P24158)", "T2 sequence (whole entry)": "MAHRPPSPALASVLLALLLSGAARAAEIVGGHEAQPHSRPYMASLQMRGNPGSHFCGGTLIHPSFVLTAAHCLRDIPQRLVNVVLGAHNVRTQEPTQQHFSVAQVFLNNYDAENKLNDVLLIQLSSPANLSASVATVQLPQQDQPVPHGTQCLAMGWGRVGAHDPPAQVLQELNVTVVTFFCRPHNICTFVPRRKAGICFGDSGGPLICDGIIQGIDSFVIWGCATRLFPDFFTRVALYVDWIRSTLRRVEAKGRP", "assay": "Inhibition of human neutrophil proteinase 3 assessed as residual activity at 8.62", "summary_of_the_method": "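Human proteinase 3 (final 34.5 nM) was added with DTNB to 0.1 M HEPES/0.5 M NaCl, pH 7.25, containing inhibitor (final 8.62 μM, from DMSO) and Boc-Ala-Ala-NVa-SBzl. Absorbance at 410 nm was followed for 2 min against a DMSO-only hydrolysis control. % remaining activity = (v/vo)×100, mean of duplicate or triplicate runs.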"}, "[3]": {"biological_target": "T1, Neutrophil elastase (Homo sapiens)", "assay": "Inhibition of human neutrophil elastase at 7 uM", "details": "TDE = time-dependent effect", "summary_of_the_method": "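HNE (700 nM) incubated with inhibitor (7 μM) in 0.1 M HEPES/0.5 M NaCl, pH 7.25, 1% DMSO, in a constant-temperature bath. Aliquots were taken at intervals and added to MeOSuc-Ala-Ala-Pro-Val p-nitroanilide. Residual activity was read as absorbance at 410 nm over 60 s and expressed as percent remaining activity versus time.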"}}, "note": "The source made the active and inactive calls. The calls are words filed in the database; no cut-off is given here.", "data": [{"smiles": "CC(C)C[C@H]1C(=O)N(COC(=O)C(C)c2ccc(Oc3ccccc3)cc2)S(=O)(=O)N1Cc1ccccc1", "note": "(some centres undefined)", "values": [{"measurement": "Ratio", "setting": "[1]", "result": 1770}, {"measurement": "percent remaining activity", "setting": "[2]", "result": "inactive"}]}, {"smiles": "CC(=O)Oc1ccccc1C(=O)OCN1C(=O)[C@H](CC(C)C)N(Cc2ccccc2)S1(=O)=O", "values": [{"measurement": "Ratio", "setting": "[1]", "result": "1.06e+06"}, {"measurement": "percent remaining activity", "setting": "[2]", "result": "inactive"}]}, {"smiles": "CC(C)C[C@H]1C(=O)N(COC(=O)Cc2ccccc2)S(=O)(=O)N1Cc1ccccc1", "values": [{"measurement": "Ratio", "setting": "[1]", "result": 63800}, {"measurement": "percent remaining activity", "setting": "[2]", "result": "inactive"}]}, {"smiles": "CC(C)C[C@H]1C(=O)N(COC(=O)Cc2ccccc2Nc2c(Cl)cccc2Cl)S(=O)(=O)N1Cc1ccccc1", "values": [{"measurement": "Ratio", "setting": "[1]", "result": 1330}, {"measurement": "inhibition", "setting": "[3]", "result": "tde"}, {"measurement": "percent remaining activity", "setting": "[2]", "result": "inactive"}]}, {"smiles": "CC(C)C[C@H]1C(=O)N(COC(=O)Cc2ccccc2)S(=O)(=O)N1C", "values": [{"measurement": "Ratio", "setting": "[1]", "result": 357000}, {"measurement": "percent remaining activity", "setting": "[2]", "result": "inactive"}]}, {"smiles": "CC(C)C[C@H]1C(=O)N(COC(=O)Cc2ccccc2Nc2c(Cl)cccc2Cl)S(=O)(=O)N1C", "values": [{"measurement": "Ratio", "setting": "[1]", "result": 981000}, {"measurement": "inhibition", "setting": "[3]", "result": "tde"}, {"measurement": "percent remaining activity", "setting": "[2]", "result": "inactive"}]}, {"smiles": "CC(=O)Oc1ccccc1C(=O)OCN1C(=O)[C@H](CC(C)C)N(C)S1(=O)=O", "values": [{"measurement": "Ratio", "setting": "[1]", "result": 419000}, {"measurement": "percent remaining activity", "setting": "[2]", "result": "inactive"}]}, {"smiles": "CC(C)C[C@H]1C(=O)N(COC(=O)C(C)c2ccc(C(=O)c3ccccc3)cc2)S(=O)(=O)N1Cc1ccccc1", "note": "(some centres undefined)", "values": [{"measurement": "Ratio", "setting": "[1]", "result": 31000}, {"measurement": "percent remaining activity", "setting": "[2]", "result": "inactive"}]}, {"smiles": "CC(C)C[C@H]1C(=O)N(COC(=O)c2ccccc2O)S(=O)(=O)N1C", "values": [{"measurement": "Ratio", "setting": "[1]", "result": 336000}, {"measurement": "percent remaining activity", "setting": "[2]", "result": "inactive"}]}, {"smiles": "CC(C)Cc1ccc(C(C)C(=O)OCN2C(=O)[C@H](CC(C)C)N(C)S2(=O)=O)cc1", "note": "(some centres undefined)", "values": [{"measurement": "Ratio", "setting": "[1]", "result": 201000}, {"measurement": "percent remaining activity", "setting": "[2]", "result": "inactive"}]}, {"smiles": "CC(C)Cc1ccc(C(C)C(=O)OCN2C(=O)[C@H](CC(C)C)N(Cc3ccccc3)S2(=O)=O)cc1", "note": "(some centres undefined)", "values": [{"measurement": "Ratio", "setting": "[1]", "result": 1580}, {"measurement": "percent remaining activity", "setting": "[2]", "result": "inactive"}]}, {"smiles": "CC(C)C[C@H]1C(=O)N(COC(=O)C(C)c2ccc(Oc3ccccc3)cc2)S(=O)(=O)N1C", "note": "(some centres undefined)", "values": [{"measurement": "Ratio", "setting": "[1]", "result": 501000}, {"measurement": "percent remaining activity", "setting": "[2]", "result": "inactive"}]}, {"smiles": "CC(C)C[C@H]1C(=O)N(COC(=O)C(C)c2ccc(C(=O)c3ccccc3)cc2)S(=O)(=O)N1C", "note": "(some centres undefined)", "values": [{"measurement": "Ratio", "setting": "[1]", "result": 540000}, {"measurement": "percent remaining activity", "setting": "[2]", "result": "inactive"}]}, {"smiles": "CC(C)C[C@H]1C(=O)N(COC(=O)c2ccccc2O)S(=O)(=O)N1Cc1ccccc1", "values": [{"measurement": "Ratio", "setting": "[1]", "result": "1.09e+06"}, {"measurement": "percent remaining activity", "setting": "[2]", "result": "inactive"}]}, {"smiles": "CC(C)C[C@H]1C(=O)N(COC(=O)CCc2ccccc2)S(=O)(=O)N1C", "values": [{"measurement": "Ratio", "setting": "[1]", "result": 296000}, {"measurement": "percent remaining activity", "setting": "[2]", "result": "inactive"}]}, {"smiles": "CC(C)C[C@H]1C(=O)N(COC(=O)CCc2ccccc2)S(=O)(=O)N1Cc1ccccc1", "values": [{"measurement": "Ratio", "setting": "[1]", "result": 3200}, {"measurement": "percent remaining activity", "setting": "[2]", "result": "inactive"}]}]}
